Screening results: PubChem BioAssay, several laboratories
SENP7 block – SENP7 protease inhibition; Q9BQF6; recombinant SENP7, Z-RLRGG-aminoluciferin luminescence, 40 min; inhibition, % at 5 µM; actives 1.5% (n = 330,000); AID 434973;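 active = inhibition above about 50% at the single test dose, limit read from the data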
Target sequence (Q9BQF6 706-1050 limits assumed): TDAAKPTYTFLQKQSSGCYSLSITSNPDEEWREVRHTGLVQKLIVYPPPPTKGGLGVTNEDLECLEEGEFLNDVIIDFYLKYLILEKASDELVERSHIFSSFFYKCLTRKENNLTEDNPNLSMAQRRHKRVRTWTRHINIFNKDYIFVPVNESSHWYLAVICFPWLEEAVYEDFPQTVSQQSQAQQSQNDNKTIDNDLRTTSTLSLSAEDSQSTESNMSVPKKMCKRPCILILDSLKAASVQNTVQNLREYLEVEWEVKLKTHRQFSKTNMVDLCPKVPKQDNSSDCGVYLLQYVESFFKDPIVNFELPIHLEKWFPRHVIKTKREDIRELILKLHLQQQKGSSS
SENP8 block-1 – blocks the human protease SENP8; purified SENP8, Z-RLRGG-aminoluciferin cleavage, luminescence; inhibition, % at 10 µM; actives 1.2% (n = 330,000); AID 2540; in the data active = inhibition above about 50%
Target sequence (Q96LD8 whole entry, looked up): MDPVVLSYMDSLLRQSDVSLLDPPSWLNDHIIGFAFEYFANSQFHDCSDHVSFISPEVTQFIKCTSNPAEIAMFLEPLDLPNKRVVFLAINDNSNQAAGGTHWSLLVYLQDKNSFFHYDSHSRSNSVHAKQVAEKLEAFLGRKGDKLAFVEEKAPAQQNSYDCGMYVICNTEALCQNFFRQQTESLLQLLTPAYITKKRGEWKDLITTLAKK
HSP90 refold inh – HSP90 refolding inhibition in rabbit reticulocyte lysate. luciferase refolding luminescence, 3 h. inhibition, % at 5.6 µM. actives 0.91% (n = 290,000);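 active = inhibition above the screen-wide mean plus 3 SD, computed separately per campaign, cut at about 16% in these data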;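 also: inhibitors lower the luminescence because luciferase stays unfolded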
SENP6 inh – SENP6 protease inhibition; inhibition, % at 10 µM; Recombinant SENP6 catalytic domain, aminoluciferin luminescence; actives 1.8% (n = 330,000);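 active = inhibition above about 50% at the single tested dose, limit read from the data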
SENP1 inh – SENP1 (human) catalytic domain inhibition; Q9P0U3; recombinant SENP1 catalytic domain, CyPet-SUMO1-YPet FRET cleavage; inhibition, % at 10 µM; actives 0.21% (n = 360,000); AID 624204;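 active = inhibition at least 30% at 10 µM, raw YFP signal under a set limit, fluorescence ratio 0.5 to 1.5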
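Material – human SENP1 catalytic domain · Input – SENP1 enzyme, 20 pM final · Compound dosing – single concentration of 10 µM compound, 0.5% DMSO final · Timing – enzyme reaction for 50 min at room temperature, dark · Measured by – FRET fluorescence in CFP and YFP emission channels · Control set – no-enzyme wells low, DMSO-plus-enzyme wells high control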
SENP8 block-2 – SENP8 (human) protease inhibition | Q96LD8 | recombinant SENP8, Nedd8 substrate fluorescence | inhibition, % at 20 µM | actives 0.64% (n = 360,000); in the data active = inhibition mostly above about 40%, no sharp cut-off; inactive = mostly below about 27%
SENP8 inh conf – SENP8 (human) inhibition, single concentration confirmation. actives 15% (n = 1,400). inhibition, % at 25 µM. AID 624319. purified SENP8, Nedd8-AMC/pro-Nedd8 cleavage fluorescence, 30 min. shares compounds with SENP8 block-2; in the data active = inhibition mostly above about 39%, no sharp cut-off; inactive = mostly below about 34%
Of the large screens only hits and unclear results are named; the others gave an inactive call (follow-up assays come after a bar, where shown); ! = not confirmed by another sample. The list is not random: actives were taken first. Their share in the collection is about 2.9%.

Cc1ccccc1OCCNc1cc(N2CC(C)NC(C)C2)ccc1[N+](=O)[O-] (stereo not given)	none
COC(=O)C1=COC(OC2OC(CO)C(O)C(O)C2O)C2C1C=CC2(O)CO (stereo not given)	SENP8 block-2 41 (no result: HSP90 refold inh) | SENP8 inh conf inactive
Cc1cc(C)cc(NC(=O)CN(C)S(=O)(=O)c2cnc[nH]2)c1	SENP8 block-2 42 | SENP8 inh conf inactive
CCOc1ccc(NS(=O)(=O)c2ccc(Cl)c(N=Nc3c(O)[nH]c(=S)[nH]c3=O)c2)cc1Br	SENP8 block-2 40 (no result: SENP7 block, SENP8 block-1, HSP90 refold inh, SENP6 inh) | SENP8 inh conf inactive
O=C(Cn1nc(Cc2ccncc2)c2ccccc2c1=O)N1CCc2ccccc2C1	SENP8 block-2 84 | SENP8 inh conf 94
Cc1c(/C=N/O)sc2ccccc12	none
COCc1[nH][nH]c(=O)c1C=Nc1ccccc1	none
Cc1ccc(/C=N/N2C(=S)SC(C)(C)C2N(O)C(=O)Nc2ccc([N+](=O)[O-])cc2)cc1 (stereo not given)	SENP8 block-2 40 | SENP8 inh conf inactive
CC1CN(CC(=O)NCc2ccc(Cl)cc2)CC(C)O1 (stereo not given)	none
COc1ccc(CNC(=O)Nc2ccc(C)cc2)cc1	none
COc1ccccc1OCCCn1c(=O)oc2ccc(C)cc21	SENP8 block-2 41 | SENP8 inh conf inactive
COc1ccc(N=C2S/C(=C\c3ccc(C)s3)C(=O)N2CC(C)C)cc1	SENP8 block-2 44.1 | SENP8 inh conf inactive
Nc1nnc(-c2ccc([N+](=O)[O-])o2)s1	SENP8 block-2 37 (no result: SENP7 block, SENP8 block-1, HSP90 refold inh, SENP6 inh) | SENP8 inh conf inactive
Cc1[nH][nH]c(=O)c1C(c1cc(Br)ccc1O)c1c(C)[nH][nH]c1=O	SENP8 block-2 41.8 | SENP8 inh conf inactive
CCOc1ccccc1NC1=C(Cl)C(=O)N(Cc2ccccc2)C1=O	SENP8 block-2 41 | SENP8 inh conf inactive
CSCc1c(C(=O)NCCc2ccccn2)oc2ccccc12	none
Cc1[nH]n(-c2ccc(Cl)cc2)c(=O)c1C=Nc1ccc(S(=O)(=O)N2CCOCC2)cc1	SENP8 block-2 47 | SENP8 inh conf inactive
Cc1csc(NC(=O)c2ccco2)n1	none
COC(=O)Oc1nsnc1N1CCOCC1	none
COC(=O)C(N)CCCCN (stereo not given)	SENP8 block-2 43.0 (no result: HSP90 refold inh) | SENP8 inh conf inactive
CC1=Nc2ccccc2N=C(NC(=O)c2ccccc2)C1c1ccc(Cl)cc1 (stereo not given)	none
CCCNCc1cc(OC)c(OCCC)cc1Cl	SENP8 block-2 40.4 | SENP8 inh conf inactive
C=C(c1ccc2nc(NC(=O)OC)[nH]c2c1)c1cccs1	none (no result: SENP7 block, SENP8 block-1, HSP90 refold inh, SENP6 inh)
C[C@@H]1CN([C@H](C)CO)C(=O)CCCn2nncc2CO[C@H]1CN(C)C(=O)c1ccc(N2CCN(C)CC2)cc1	none (no result: SENP7 block, SENP8 block-1, HSP90 refold inh, SENP6 inh)
COc1cccc(C(=O)N2CCN(S(C)(=O)=O)CC2)c1	none
Clc1ss/c(=N\c2ccccn2)c1Cl	SENP8 block-2 49 | SENP8 inh conf inactive
COc1ccc(S(=O)(=O)NC(C)c2ccc3c(c2)OCCO3)cc1 (stereo not given)	none (no result: SENP7 block, SENP8 block-1, HSP90 refold inh, SENP6 inh)
Cn1ncc(Cl)c1C(=O)N1CCC(Cc2ccccc2)CC1	none
O=C1C(=C(I)I)c2ccccc2-c2ccccc21	SENP8 block-2 40 (no result: SENP7 block, SENP8 block-1, HSP90 refold inh, SENP6 inh) | SENP8 inh conf inactive
O=C(O)CCC1(CCC(=O)O)CCCC(CCC(=O)O)(CCC(=O)O)C1=O	none (no result: SENP7 block, SENP8 block-1, HSP90 refold inh, SENP6 inh)
COc1ccc(/C=N/NC(=O)c2ccc(NC(=O)c3cccc([N+](=O)[O-])c3)cc2)c(C(=O)O)c1OC	none
O=C(Oc1ccc(=O)[nH]n1)c1ccccc1	none (no result: SENP7 block, SENP8 block-1, HSP90 refold inh, SENP6 inh)
Nc1c(NCCCN2CCOCC2)c2ccccc2oc1=O	SENP8 block-2 38 | SENP8 inh conf inactive
O=C(NCCN1CCOCC1)c1cc([N+](=O)[O-])ccc1Cl	none
O=C1C2C3C=CC(C4CC34)C2C(=O)N1c1cccc2ccccc12 (stereo not given)	none
C[C@H](c1ccccc1)N1C[C@H](COCc2ccccc2)Oc2cc(N3CCC[C@H]3C(N)=O)ccc2S1(=O)=O	none (no result: SENP7 block, SENP8 block-1, HSP90 refold inh, SENP6 inh)
CC(C)C[C@H](NC(=O)c1cc2cc(Cl)ccc2n1C)C(=O)N1CCC[C@H]1C(=O)O	SENP8 block-2 47 | SENP8 inh conf inactive
N#CC1=C(N)Oc2cc(N)ccc2C1c1cccnc1 (stereo not given)	none
O=C1CC(CC(=O)N/N=C/c2ccccc2[N+](=O)[O-])=NN1	SENP8 block-2 40 | SENP8 inh conf inactive
O=[N+]([O-])c1ccc2c(c1)nnn2-c1ccccc1	none
O=C(O)C1C2C=CC(C2)C1C(=O)Nc1ccc2c(c1)OCCO2 (stereo not given)	none
CCC(C)[C@H](NC(=O)Nc1ccc(S(N)(=O)=O)cc1)C(=O)O (stereo not given in full)	none
CS(=O)(=O)N(CC(=O)NCCC1=CCCCC1)c1ccc2c(c1)OCO2	none
Cn1c(NCc2ccc(Cl)cc2)nc2ccccc21	none
CCOc1ccc(NS(=O)(=O)c2ccc(C(=O)NCC(c3ccc(OC)cc3)N3CCOCC3)cc2)cc1 (stereo not given)	none (no result: HSP90 refold inh)
O=C(Nc1ccc2oc(-c3ccccc3)nc2c1)c1cccnc1	none
O=C(COC(=O)/C=C/c1ccc(Cl)cc1Cl)NCC1CCCO1 (stereo not given)	none (no result: HSP90 refold inh)
COc1cc(-c2nnc(-c3ccccc3)o2)cc(OC)c1OC	none
CCCC(=O)Nc1ccc(-c2nc3cc(C)c(C)cc3o2)c(O)c1	none
CC1=NN(c2ccc(S(=O)(=O)O)cc2C)C(=O)C1	SENP8 block-2 68.6 | SENP8 inh conf inactive
Cc1cccc(OC(=O)c2cccnc2)c1C	none
CCCCn1c2ccc(F)cc2c2nnc(NN)nc21	SENP8 block-2 71 | SENP8 inh conf inactive
CCNC(=S)NNc1ccccc1	SENP8 block-2 43 | SENP8 inh conf inactive
CCOc1[nH]n(-c2ccccc2)c(=O)c1C=Nc1ccc(Cl)cc1	SENP8 block-2 40 | SENP8 inh conf inactive
CC(=O)Nc1ccc(NC(=O)COc2cc(O)c3c(c2)OC(C)(C)CC3=O)cc1	SENP8 block-2 40.8 | SENP8 inh conf inactive
CCn1c(SCc2cccc(C(=O)O)c2)nnc1-c1ccccc1	SENP8 block-2 48 | SENP8 inh conf inactive
COc1ccc(-c2ccc3c(c2)O[C@H](CN(C)C(=O)Nc2ccccc2F)[C@@H](C)CN([C@H](C)CO)S3(=O)=O)cc1	none (no result: SENP7 block, SENP8 block-1, HSP90 refold inh, SENP6 inh)
CCC(CC)=NNc1ccc(S(N)(=O)=O)cc1[N+](=O)[O-]	SENP8 block-2 47 | SENP8 inh conf inactive
COCOc1cc(O)c(C(=O)/C=C/c2ccccc2)c(OCOC)c1	SENP8 block-2 51 (no result: HSP90 refold inh) | SENP8 inh conf inactive
O=c1c(N2CCOCC2)nsnc1N1CCOCC1	SENP8 block-2 49 | SENP8 inh conf inactive
On1c(-c2ccccc2)nc2ccccc21	none
